Values after ≈ are worked out from the molar mass of the structure shown.
Legend:
[1] = system: Streptococcus pneumoniae; assay: Antibacterial activity against Erythromycin-susceptible Streptococcus pneumoniae ATCC 49619 assessed as reduction in microbial growth; assay type: functional
[2] = system: Streptococcus pneumoniae; assay: Bactericidal activity against Erythromycin-susceptible Streptococcus pneumoniae ATCC 49619; assay type: functional
Summary of the method: (§1)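 Bacteria were exposed to 1- to 8-fold MIC of the sample, then transferred to fresh medium without antibacterial. After further incubation, colonies were counted. MBC was taken as the lowest concentration giving a >3 log10 reduction in colony number.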

[3] = system: Streptococcus pneumoniae; assay: Ratio of MBC to MIC against Erythromycin-susceptible Streptococcus pneumoniae ATCC 49619; assay type: functional
[4] = system: Streptococcus pneumoniae; assay: Antibacterial activity against penicillin-susceptible Streptococcus pneumoniae PU09 harboring mef gene assessed as reduction in microbial growth; assay type: functional
[5] = system: Streptococcus pneumoniae; assay: Bactericidal activity against penicillin-susceptible Streptococcus pneumoniae PU09 harboring mef gene; assay type: functional
Summary of the method: (§2)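 Bacteria were exposed to 1- to 8-fold their MIC of test sample, then transferred to fresh culture medium without antibacterial compound and incubated for the required time. Colonies were then counted. MBC is the lowest concentration giving a reduction in colony number of >3 Log₁₀.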

[6] = system: Streptococcus pneumoniae; assay: Ratio of MBC to MIC against penicillin-susceptible Streptococcus pneumoniae PU09; assay type: functional
[7] = system: Streptococcus pneumoniae; assay: Antibacterial activity against MLSB-resistant Streptococcus pneumoniae 07P390 harboring ermB gene assessed as reduction in microbial growth; assay type: functional
[8] = system: Streptococcus pneumoniae; assay: Bactericidal activity against MLSB-resistant Streptococcus pneumoniae 07P390 harboring ermB gene assessed as reduction in microbial growth; assay type: functional; summary of the method: as §2
[9] = system: Streptococcus pneumoniae; assay: Ratio of MBC to MIC against MLSB-resistant Streptococcus pneumoniae 07P390 harboring ermB; assay type: functional
[10] = system: Staphylococcus aureus; assay: Antibacterial activity against MLSB/methicillin/ciprofloxacin-resistant Staphylococcus aureus PU32 harboring ermA gene assessed as reduction in microbial growth; assay type: functional
[11] = system: Staphylococcus aureus; assay: Bactericidal activity against MLSB/methicillin/ciprofloxacin-resistant Staphylococcus aureus PU32 harboring ermA gene; assay type: functional; summary of the method: as §2
[12] = system: Staphylococcus aureus; assay: Antibacterial activity against MLSB/methicillin-resistant Staphylococcus aureus 15B196 assessed as reduction in microbial growth; assay type: functional
[13] = system: Staphylococcus aureus; assay: Bactericidal activity against MLSB/methicillin-resistant Staphylococcus aureus 15B196; assay type: functional; summary of the method: as §2
[14] = system: Staphylococcus aureus; assay: Ratio of MBC to MIC against MLSB/methicillin-resistant Staphylococcus aureus 15B196; assay type: functional
[15] = system: Haemophilus influenzae; assay: Antibacterial activity against azithromycin-susceptible Haemophilus influenzae ATCC 49247 assessed as reduction in microbial growth; assay type: functional
[16] = system: Haemophilus influenzae; assay: Bactericidal activity against azithromycin-susceptible Haemophilus influenzae ATCC 49247; assay type: functional; summary of the method: as §1
[17] = system: Haemophilus influenzae; assay: Ratio of MBC to MIC against azithromycin-susceptible Haemophilus influenzae ATCC 49247; assay type: functional
[18] = system: Streptococcus pyogenes; assay: Antibacterial activity against MLSB-resistant Streptococcus pyogenes 12-206 harboring ermA gene assessed as reduction in microbial growth; assay type: functional
[19] = system: Streptococcus pyogenes; assay: Bactericidal activity against MLSB-resistant Streptococcus pyogenes 12-206 harboring ermA gene; assay type: functional; summary of the method: as §2
[20] = system: Streptococcus pyogenes; assay: Ratio of MBC to MIC against MLSB-resistant Streptococcus pyogenes 12-206 harboring ermA gene; assay type: functional
[21] = system: Staphylococcus aureus; assay: Antibacterial activity against MLSB/methicillin/ciprofloxacin-resistant Staphylococcus aureus PU32 harboring ermA gene assessed as reduction in microbial growth relative to ciprofloxacin; assay type: functional
[22] = system: Staphylococcus aureus; assay: Antibacterial activity against MLSB/methicillin-resistant Staphylococcus aureus 15B196 assessed as reduction in microbial growth relative to ciprofloxacin; assay type: functional
[23] = system: Haemophilus influenzae; assay: Antibacterial activity against azithromycin-susceptible Haemophilus influenzae ATCC 49247 assessed as reduction in microbial growth relative to ciprofloxacin; assay type: functional
[24] = biological target: DNA gyrase (Escherichia coli, UniProt P0AES4+P0AES6); assay: Inhibition of Escherichia coli DNA gyrase using relaxed DNA as substrate incubated for 15 mins by ethidium bromide-based agarose gel electrophoresis; assay type: protein-complex assay
Summary of the method: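 Supercoiling assay with relaxed pBR322 (0.3 µg), made by treating negatively supercoiled pBR322 with E. coli topoisomerase I, and 1 unit E. coli gyrase. Buffer: 50 mM Tris-HCl pH 8.0, 10 mM MgCl2, 100 mM potassium glutamate, 10 mM DTT, 50 µg/mL BSA, 1 mM ATP. Run 37 °C, 15 min, stopped with 25 mM EDTA. IC50 in µM.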

[25] = biological target: T1, DNA gyrase (Escherichia coli) (UniProt P0AES6+P0AES4); assay: Poison activity at Escherichia coli DNA gyrase assessed as stabilization of DNA cleavage complex by measuring linear plasmid DNA formation using supercoiled pBR322 incubated for 15 mins by electrophoresis relative to ciprofloxacin; assay type: protein-complex assay
Summary of the method: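 Cleavage assay with 0.3 µg supercoiled pBR322 and 10 units E. coli gyrase. Buffer: 50 mM Tris-HCl pH 8.0, 10 mM MgCl2, 10 mM DTT, 50 µg/mL BSA, 1 mM ATP, 5 µg/mL tRNA; 37 °C, 15 min. Then 1% SDS for 5 min, then 25 mM EDTA plus 100 µg/mL proteinase K for 30 min. Phenol/chloroform extraction, then 1.2% agarose with ethidium bromide.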

[26] = system: Escherichia coli; assay: Antibacterial activity against Escherichia coli BW25113 depletion of toIC efflux gene assessed as reduction in microbial growth; assay type: functional
[27] = system: Escherichia coli; assay: Antibacterial activity against Escherichia coli JW5503-1 depletion of toIC efflux gene assessed as reduction in microbial growth; assay type: functional
[28] = system: Escherichia coli; assay: Antibacterial activity against Escherichia coli JW5503-KanS depletion of toIC efflux gene assessed as reduction in microbial growth; assay type: functional
[29] = biological target: T1, DNA gyrase (Escherichia coli); details: time 15.0 min
[30] = system: Staphylococcus aureus; assay: Ratio of MBC to MIC against MLSB/methicillin/ciprofloxacin-resistant Staphylococcus aureus PU32 harboring ermA gene; assay type: functional

SMILES | MIC [1] [µg/mL] | MBC [2] [µg/mL] | Ratio [3] | MIC [4] [µg/mL] | MBC [5] [µg/mL] | Ratio [6] | MIC [7] [µg/mL] | MBC [8] [µg/mL] | Ratio [9] | MIC [10] [µg/mL] | MBC [11] [µg/mL] | MIC [12] [µg/mL] | MBC [13] [µg/mL] | Ratio [14] | MIC [15] [µg/mL] | MBC [16] [µg/mL] | Ratio [17] | fold change (FC) [21] | fold change (FC) [22] | fold change (FC) [23] | also measured
CC[C@H]1OC(=O)[C@H](C)[C@@H](OC(=O)Cc2ccccn2)[C@H](C)[C@@H](O[C@@H]2O[C@H](C)C[C@H](N(C)C)[C@H]2O)[C@](C)(OC(=O)CCN2CCN(c3c(F)cc4c(=O)c(C(N)=O)cn(C5CC5)c4c3OC)CC2C)C[C@@H](C)CN(C)[C@H](C)[C@@H](O)[C@]1(C)O (stereo partly specified) | 0.5 | 1 (≈ 0.878 µM) | 2 | 2 | 8 (≈ 7.03 µM) | 4 | 8 | 8 | 1 | 128 | > 256 | 8 | 8 (≈ 7.03 µM) | 1 | 0.5 | 0.5 (≈ 0.439 µM) | 1 | 0.14 | 1.2 | 36 | MIC [18]: 8 µg/mL; MBC [19]: > 64 µg/mL; Ratio [20]: >8; IC50 [24]: 9.6 µM; Activity [25]: 71%; MIC [26]: 2 µg/mL; MIC [27]: 0.5 µg/mL; MIC [28]: 0.5 µg/mL; EC [29]: 18.2 µM
CC[C@H]1OC(=O)[C@H](C)[C@@H](OC(=O)Cc2ccccn2)[C@H](C)[C@@H](O[C@@H]2O[C@H](C)C[C@H](N(C)C)[C@H]2O)[C@](C)(OC(=O)CCN2CCN(c3cc4c(cc3F)c(=O)c(C(=O)O)cn4C3CC3)CC2)C[C@@H](C)CN(C)[C@H](C)[C@@H](O)[C@]1(C)O | 0.125 | 0.25 (≈ 0.228 µM) | 2 | 2 | 4 (≈ 3.65 µM) | 2 | 4 | 32 | 8 | 16 | > 128 | 16 | 128 (≈ 117 µM) | 8 | 0.25 | 0.25 (≈ 0.228 µM) | 1 | 0.076 | 9.7 | 19 | Ratio [30]: >8; IC50 [24]: 44.1 µM; Activity [25]: 28%; MIC [26]: 4 µg/mL; MIC [27]: 1 µg/mL; MIC [28]: 1 µg/mL; EC [29]: 69.5 µM
